Test results as given in ChEMBL document CHEMBL2321684, “Novel hybrids of optically active ring-opened 3-n-butylphthalide derivative and isosorbide as potential anti-ischemic stroke agents” (J Med Chem, 2013).
In brackets after ≈: the same amount, converted by molar mass. Activity calls are given as the source filed them. No cut-off for these calls is given here.

How the values were obtained:
[1] = tested on: Rattus norvegicus; test: Antiischemic activity in Sprague-Dawley rat assessed as reduction in middle cerebral artery occlusion-induced inflammatory infiltrates in brain at 340 mg/kg administered via gavage for 7 days prior to middle cerebral artery occlusion-challenge measured after 24 hrs by microscopic analysis; format: functional, organism-based; parameters: dose 340 mg/kg
Summary of the method: (§1)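 Male SD rats (280−320 g), n = 12 per group, dosed by gavage daily for 7 days in 0.5% CMC-Na vehicle. Sham animals received vehicle only. Two hours after the last dose, rats were anesthetized with chloral hydrate (300 mg/kg ip) and given MCAO for 2 h, then reperfused. Body temperature was held at 37 °C. All endpoints were read at 24 h post reperfusion.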

[2] = tested on: Rattus norvegicus; test: Antiischemic activity in Sprague-Dawley rat assessed as reduction in middle cerebral artery occlusion-induced water content in brain at 80 mg/kg administered via gavage for 7 days prior to middle cerebral artery occlusion-challenge measured after 24 hrs relative to control; format: functional, organism-based; parameters: dose 80 mg/kg; summary of the method: as §1
[3] = Biodistribution in ICR mouse brain at 680 mg/kg, po after 8 hrs by HPLC analysis; format: ADME, organism-based; parameters: dose 680 mg/kg, route oral; conditions: read-out: Drug uptake
Summary of the method: (§2)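 Male ICR mice (30−35 g), n = 6 per time point, were given a single 680 mg/kg gavage dose and sacrificed at 0.5, 1, 2, 4 and 8 h. Brains were rinsed, weighed and homogenized in 3 volumes of saline. Plasma and homogenate were precipitated with 3 volumes of acetonitrile.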

[4] = Biodistribution in ICR mouse brain at 680 mg/kg, po after 4 hrs by HPLC analysis; format: ADME, organism-based; parameters: dose 680 mg/kg, route oral; conditions: read-out: Drug uptake; summary of the method: as §2
[5] = Aqueous solubility of the compound after 5 hrs by UV-spectrophotometric analysis; format: physicochemical; conditions: water
[6] = tested on: Rattus norvegicus; test: Antithrombotic activity in Sprague-Dawley rat assessed as reduction in arteriovenous shunt-induced dry thrombus weight at 340 mg/kg, administered via gavage for 7 days prior to arteriovenous shunt-challenge measured up to 15 mins relative to control; format: functional, organism-based; parameters: dose 340 mg/kg
Summary of the method: (§3)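 Male SD rats (250−280 g), n = 12 per group, dosed by gavage daily for 7 days in 0.5% CMC-Na. Two hours after the last dose, rats were anesthetized with chloral hydrate (300 mg/kg ip). A saline-filled 14 cm polyethylene catheter holding a 6 cm silk thread linked the left jugular vein and right carotid artery for 15 min. The thrombus was then weighed wet and dry. Results are mean ± SD, analysed by ANOVA/Tukey.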

[7] = tested on: Rattus norvegicus; test: Antithrombotic activity in Sprague-Dawley rat assessed as reduction in arteriovenous shunt-induced dry thrombus weight at 80 mg/kg, administered via gavage for 7 days prior to arteriovenous shunt-challenge measured up to 15 mins relative to control; format: functional, organism-based; parameters: dose 80 mg/kg; summary of the method: as §3
[8] = tested on: Rattus norvegicus; test: Antithrombotic activity in Sprague-Dawley rat assessed as reduction in arteriovenous shunt-induced wet thrombus weight at 340 mg/kg, administered via gavage for 7 days prior to arteriovenous shunt-challenge measured up to 15 mins relative to control; format: functional, organism-based; parameters: dose 340 mg/kg; summary of the method: as §3
[9] = tested on: Rattus norvegicus; test: Antithrombotic activity in Sprague-Dawley rat assessed as reduction in arteriovenous shunt-induced wet thrombus weight at 80 mg/kg, administered via gavage for 7 days prior to arteriovenous shunt-challenge measured up to 15 mins relative to control; format: functional, organism-based; parameters: dose 80 mg/kg; summary of the method: as §3
[10] = Stability in artificial gastric juice assessed as compound remaining at pH 1.5 after 8 hr by HPLC analysis; format: physicochemical; conditions: simulated gi fluid, pH 1.5, 8 h
[11] = Stability in artificial gastric juice assessed as compound remaining at pH 1.5 measured immediately by HPLC analysis; format: physicochemical; conditions: simulated gi fluid
[12] = tested on: Platelet; test: Antiplatelet aggregation activity in rabbit platelets assessed as inhibition of ADP-induced platelet aggregation at 0.1 mM incubated for 5 mins prior to ADP-challenge measured within 5 mins by turbidimetric analysis; format: functional, cell-based; conditions: Oryctolagus cuniculus
Summary of the method: (§4)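 Rabbit carotid blood was citrated (3.8%, 9:1). PRP was adjusted with PPP to 400−450 × 10⁹ platelets/L. PRP was preincubated with compound or DMSO for 5 min at 37 °C, then aggregation was induced with ADP at 10 μM. Maximum aggregation rate was recorded over 5 min using Born's turbidimetry. Inhibition % was calculated versus vehicle; n = 6, mean ± SD.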

[13] = Antiplatelet aggregation activity in rabbit platelets assessed as inhibition of ADP-induced platelet aggregation at 1 mM incubated for 5 mins prior to ADP-challenge measured within 5 mins by Born's turbidimetric analysis relative to control; format: functional; conditions: Oryctolagus cuniculus; summary of the method: as §4
[14] = Antiplatelet aggregation activity in rabbit platelets assessed as inhibition of ADP-induced platelet aggregation incubated for 5 mins prior to ADP-challenge measured within 5 mins by Born's turbidimetric analysis; format: functional, cell-based; conditions: Oryctolagus cuniculus

- concentration at 8 h [3]: 16.7 ng/mL
- concentration at 4 h [4]: 54.3 ng/mL
- solubility at 5 h [5]: 11.2 mg/mL (≈ 13.9 mM)
- Stability [10]: 4.96 µM
- Stability [11]: 4.92 µM
- IC50 [14]: 70 µM
Structure (SMILES): CCCC[C@H](OC(=O)CN1CCN(C)CC1)c1ccccc1C(=O)O[C@H]1CO[C@H]2[C@@H]1OC[C@H]2OC(=O)c1ccccc1[C@H](CCCC)OC(=O)CN1CCN(C)CC1
- Activity [1]: Active
- Activity [2]: Active
- Activity [6]: Active
- Activity [7]: Active
- Activity [8]: Active
- Activity [9]: Active
- inhibition [12]: Active
- inhibition at 1000 µM [13]: 50.1%
